Series [1] relates to HCT-116. In words: Cytotoxicity against human HCT116 cells after 72 hrs by MTT assay. The following applies: HCT-116, 72 h. Type of series: functional, cell-based. For orientation: Tetrazolium dyes change colour on reduction, which living cells bring about.
Series [2] has as its system HCT-116. As to the kind of experiment: Cell cycle arrest in human HCT116 cells assessed as accumulation at G2/M phase at 5 to 20 uM after 24 hrs by propidium iodide staining-based flow cytometry. Type of series: functional. In outline: (§1)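 Subconfluent cultures exposed continuously to compound; floating and trypsinized adherent cells pooled, PBS-washed, fixed in ice-cold 70% ethanol 30 min, RNase (100 µg/mL) treated, stained with propidium iodide, DNA content measured by flow cytometry to give G1, S, G2/M, apoptotic (sub-G1) and polyploid fractions. Experiments repeated at least twice.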
In general terms: In flow cytometry, cells or beads pass a laser one at a time.

In series [3] the test system is HCT-116. As to the kind of experiment: Inhibition of mitosis in human HCT116 cells assessed as mitotic index at 20 uM after 24 hrs by fluorescence assay. Format: functional. In outline:
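Cells treated 24 h, collected as for cell cycle analysis, cytospun, fixed in cold methanol, stained with 3 µM DAPI; mitotic cells counted among 1000 cells under 40× objective. Mean ± SD from three independent experiments.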

The nature of series [4]: Solubility of the compound at 20 uM.
A further series concerns SK-BR-3. As to the kind of experiment: Cytotoxicity against human SKBR3 cells after 72 hrs by SRB assay. Format: functional, cell-based. The following applies: SK-BR-3, 72 h. Put shortly:
(§2)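 Cells plated at 2 × 10³ per well 24 h before continuous 72 h exposure to a concentration series; fixed with cold 50% TCA 1 h at 4 °C, stained with 0.4% sulforhodamine B in 1% acetic acid 30 min, bound dye extracted in 10 mM Tris base, OD 540 nm. Viability as % of DMSO control; IC50 = concentration reducing viability 50%; triplicates, ≥3 experiments.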
(In SRB staining, fixed cells bind dye roughly in proportion to their protein.)

The subject of a further series is MCF7. In words: Cytotoxicity against human MCF7 cells after 72 hrs by SRB assay. Type of series: functional, cell-based. The settings on record: MCF7, 72 h. In outline:
as §2

The subject of another series is HT-29. As to the kind of experiment: Cytotoxicity against human HT-29 cells after 72 hrs by SRB assay. Format: functional, cell-based. The settings on record: HT-29, 72 h. Put shortly: as §2
A further series has as its system Caco-2. In words: Cytotoxicity against human Caco2 cells after 72 hrs by MTT assay. Type of series: functional, cell-based. The settings on record: Caco-2, 72 h. Put shortly: (§3)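 Cells seeded at 2 × 10³ per well, 24 h later exposed continuously 72 h to varying concentrations; then 0.5 mg/mL MTT in phenol red-free DMEM 3 h at 37 °C, formazan dissolved in 2-propanol/HCl, OD 570 nm. Viability relative to DMSO vehicle; IC50 = concentration reducing viability by 50%; triplicate wells, at least three independent experiments, mean ± SD.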

In the next series the test system is LoVo. As to the kind of experiment: Cytotoxicity against human LoVo cells after 72 hrs by MTT assay. Format: functional, cell-based. Put shortly:
as §3

The test system of a further series is T98G. In words: Cytotoxicity against human T98G cells after 72 hrs by SRB assay. Format: functional, cell-based. Put shortly:
as §2

The subject of another series is DU-145. As to the kind of experiment: Cytotoxicity against human DU145 cells after 72 hrs by MTT assay. Format: functional, cell-based. The following applies: DU-145, 72 h. In outline:
as §3

A further series deals with LNCaP. In words: Cytotoxicity against human LNCAP cells after 72 hrs by SRB assay. Format: functional, cell-based. Put shortly:
as §2

A further series has as its system PC-3. In words: Cytotoxicity against human PC3 cells after 72 hrs by MTT assay. The settings on record: PC-3, 72 h. Type of series: functional, cell-based. In outline: as §3
The test system of another series is A549. As to the kind of experiment: Cytotoxicity against human A549 cells after 72 hrs by SRB assay. Type of series: functional, cell-based. The settings on record: A549, 72 h. Put shortly: as §2
The subject of another series is AGS. In words: Cytotoxicity against human AGS cells after 72 hrs by MTT assay. Format: functional, cell-based. In outline: as §3
In series [5] the test system is HCT-116. In words: Cell cycle arrest in human HCT116 cells assessed as accumulation at G2/M phase after 24 hrs by propidium iodide staining-based flow cytometry. Type of series: functional. In outline:
as §1

Activity calls are given as the source filed them. No cut-off for these calls is given here.

For the molecule `CC(=O)O[C@@H]1C=C[C@H](OCCOc2cc(O)c3c(=O)c(-c4ccc(O)cc4)coc3c2)O[C@H]1C`, inhibition with HCT-116 [1] was half-maximal at 9.32 µM (IC50). Moreover, in the series with HCT-116 [2], the result was inactive. In the series with HCT-116 [3], the Activity came out at 1.3.
For `CC(=O)OC[C@H]1O[C@@H](O[C@H]2C=C[C@@H](OCCOc3cc(O)c4c(=O)c(-c5ccc(O)cc5)coc4c3)O[C@@H]2COC(C)=O)[C@H](OC(C)=O)[C@@H](OC(C)=O)[C@H]1OC(C)=O`, the IC50 – broadly, the point on the concentration scale where inhibition reaches its midpoint – in the series with HCT-116 [1] was more than 20 µM. Further, the solubility result in series [4] was “Insoluble”.
With `O=c1c(-c2ccc(O)cc2)coc2cc(O)cc(O)c12` [GENISTEIN], the IC50 with HCT-116 [1] is 34.9 µM; in the series with SK-BR-3, 96.7 µM; in the series with MCF7, 62.7 µM; with HT-29, 52.8 µM; in the series with Caco-2, more than 100 µM; in the series with LoVo, 15.9 µM. Also, the IC50 was found to be 89.4 µM with T98G; 47.3 µM in the series with DU-145; 30.7 µM in the series on LNCaP; 65.2 µM in the series with PC-3; 43.1 µM in the series with A549; 41.7 µM in the series on AGS. In addition, the Activity in the series on HCT-116 [3] is recorded as 1.8.
Consider `CC(=O)OC[C@H]1O[C@H](OCCCCCOc2cc(O)c3c(=O)c(-c4ccc(O)cc4)coc3c2)C=C[C@@H]1OC(C)=O`, for which half-maximal inhibition in the series on HCT-116 [1] (IC50) was put at 8.45 µM. The Activity entry is “Dose-dependent effect” in the series on HCT-116 [5] and 5.2 in the series with HCT-116 [3].
Molecule `O=c1c(-c2ccc(O)cc2)coc2cc(OCCO)cc(O)c12` registered a half-inhibitory concentration (IC50) with HCT-116 [1] of 25 µM.
As to `O=c1c(-c2ccc(O)cc2)coc2cc(OCCCCCO)cc(O)c12`, the IC50 in the series on HCT-116 [1] was determined as 6.92 µM. For the same molecule, the result in the series with HCT-116 [2] was inactive. The Activity in the series on HCT-116 [3] was 3.

The record behind these values is ChEMBL document CHEMBL1641569, “Synthetic conjugates of genistein affecting proliferation and mitosis of cancer cells” (Bioorg Med Chem, 2011).
